This note sets out measurements from ChEMBL document CHEMBL1144233 (Bioorg Med Chem Lett, 2008).

The source made the active and inactive calls. The rule behind the calls is not given here.

For experiment [1], the target named is Metabotropic glutamate receptor 1 (Rattus norvegicus) (UniProt P23385). The experiment in a line: (§1) Antagonist activity at rat mGluR1 expressed in Syrian golden hamster BHK cells assessed as […] of glutamate-induced calcium flux by fluorescence assay. Set-up: scale not given: the % may be the effect or the level left. In kind it is functional, cell-based. In general terms: A change in cytosolic calcium serves as a functional read-out for many receptors and channels.
Chain of Metabotropic glutamate receptor 1 (Rattus norvegicus) (P23385 19-1199 limits assumed): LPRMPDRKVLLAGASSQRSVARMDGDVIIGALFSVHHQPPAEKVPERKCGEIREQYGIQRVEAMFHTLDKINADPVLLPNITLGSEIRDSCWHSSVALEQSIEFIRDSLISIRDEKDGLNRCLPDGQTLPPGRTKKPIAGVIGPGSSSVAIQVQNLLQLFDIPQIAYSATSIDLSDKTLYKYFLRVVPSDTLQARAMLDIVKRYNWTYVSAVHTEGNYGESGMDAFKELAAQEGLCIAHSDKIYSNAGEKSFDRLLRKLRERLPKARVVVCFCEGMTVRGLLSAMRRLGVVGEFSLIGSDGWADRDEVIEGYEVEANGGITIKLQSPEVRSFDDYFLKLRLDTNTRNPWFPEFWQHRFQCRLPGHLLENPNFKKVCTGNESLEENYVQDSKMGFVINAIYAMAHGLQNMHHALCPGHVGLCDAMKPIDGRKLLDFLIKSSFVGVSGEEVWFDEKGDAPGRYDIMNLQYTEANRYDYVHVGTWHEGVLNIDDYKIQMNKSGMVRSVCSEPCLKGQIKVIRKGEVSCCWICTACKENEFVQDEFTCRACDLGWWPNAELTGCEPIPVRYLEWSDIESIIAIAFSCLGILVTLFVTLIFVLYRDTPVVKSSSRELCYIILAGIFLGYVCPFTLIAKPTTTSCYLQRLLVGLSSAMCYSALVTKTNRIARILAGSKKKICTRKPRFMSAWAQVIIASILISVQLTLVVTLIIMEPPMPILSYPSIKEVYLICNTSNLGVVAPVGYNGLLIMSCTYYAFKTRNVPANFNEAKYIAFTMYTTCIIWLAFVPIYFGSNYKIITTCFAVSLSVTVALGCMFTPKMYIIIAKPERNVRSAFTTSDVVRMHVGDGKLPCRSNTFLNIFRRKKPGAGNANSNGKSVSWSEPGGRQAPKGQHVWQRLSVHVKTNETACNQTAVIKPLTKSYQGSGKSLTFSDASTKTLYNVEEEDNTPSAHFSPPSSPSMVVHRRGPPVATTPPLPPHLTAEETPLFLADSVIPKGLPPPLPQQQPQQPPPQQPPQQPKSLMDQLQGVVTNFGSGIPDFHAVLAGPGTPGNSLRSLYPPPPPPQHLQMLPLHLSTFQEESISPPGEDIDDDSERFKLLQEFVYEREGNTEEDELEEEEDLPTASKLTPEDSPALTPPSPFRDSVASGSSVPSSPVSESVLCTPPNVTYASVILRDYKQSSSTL

Experiment [2] has as its target T1, Metabotropic glutamate receptor 4 (Homo sapiens, UniProt Q14833). The experiment in a line: Activity at human mGluR4 expressed in CHO cells assessed as fold potentiation of glutamate-induced calcium flux at 30 uM by fluorescence assay relative to control.
Target sequence in this assay (Q14833 whole entry, looked up): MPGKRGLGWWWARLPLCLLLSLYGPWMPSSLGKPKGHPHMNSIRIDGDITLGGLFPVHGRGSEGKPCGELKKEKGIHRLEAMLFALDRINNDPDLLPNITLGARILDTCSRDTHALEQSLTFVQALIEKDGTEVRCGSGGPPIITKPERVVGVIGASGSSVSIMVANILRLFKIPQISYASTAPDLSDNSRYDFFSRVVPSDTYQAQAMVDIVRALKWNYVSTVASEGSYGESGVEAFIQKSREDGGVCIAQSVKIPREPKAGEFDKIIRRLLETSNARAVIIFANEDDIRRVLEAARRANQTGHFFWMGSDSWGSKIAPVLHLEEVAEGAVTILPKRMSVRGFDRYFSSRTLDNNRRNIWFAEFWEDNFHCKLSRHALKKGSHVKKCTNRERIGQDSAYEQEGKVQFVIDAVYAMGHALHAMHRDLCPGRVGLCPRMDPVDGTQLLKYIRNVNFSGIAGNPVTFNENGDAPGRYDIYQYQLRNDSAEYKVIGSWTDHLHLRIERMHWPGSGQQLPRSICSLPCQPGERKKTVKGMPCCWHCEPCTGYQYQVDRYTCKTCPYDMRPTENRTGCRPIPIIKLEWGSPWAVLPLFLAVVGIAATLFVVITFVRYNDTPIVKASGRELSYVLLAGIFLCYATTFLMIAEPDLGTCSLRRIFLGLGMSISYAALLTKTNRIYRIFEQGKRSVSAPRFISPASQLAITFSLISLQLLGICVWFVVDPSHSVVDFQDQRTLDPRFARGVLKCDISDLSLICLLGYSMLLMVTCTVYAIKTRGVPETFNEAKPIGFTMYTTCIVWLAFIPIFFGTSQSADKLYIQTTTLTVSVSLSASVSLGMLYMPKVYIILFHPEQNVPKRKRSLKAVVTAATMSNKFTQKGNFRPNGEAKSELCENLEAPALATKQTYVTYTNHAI
Experiment [3] addresses Metabotropic glutamate receptor 1 (Rattus norvegicus, UniProt P23385). The description is as §1. In kind it is functional, cell-based.
Experiment [4] addresses T1, Metabotropic glutamate receptor 4. Put plainly: Activity at human mGluR4 expressed in CHO coexpressing Gqi5 assessed as potentiation of calcium flux by fluorescence assay in absence of glutamate. In kind it is functional. Put shortly:
(§2)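 CHO cells stably co-expressing human mGluR4 and chimeric Gqi5, plated 30,000 cells/well in assay medium (DMEM, 10% dialyzed FBS, 20 mM HEPES) and grown overnight at 37 °C, 5% CO₂. Loaded with 1 µM Fluo-4AM in HBSS/20 mM HEPES/2.5 mM probenecid for 45 min at 37 °C.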
Target sequence in this assay (Q14833 whole entry): as the sequence (Q14833 whole entry, looked up) above

For experiment [5] the target is unchanged. Put plainly: Activity at human mGluR4 expressed in CHO coexpressing Gqi5 assessed as potentiation of glutamate-induced calcium flux by fluorescence assay. It is filed as functional. In outline: as §2
Target sequence in this assay (Q14833 whole entry): as the sequence (Q14833 whole entry, looked up) above

Chain of Metabotropic glutamate receptor 1 (P23385 whole entry): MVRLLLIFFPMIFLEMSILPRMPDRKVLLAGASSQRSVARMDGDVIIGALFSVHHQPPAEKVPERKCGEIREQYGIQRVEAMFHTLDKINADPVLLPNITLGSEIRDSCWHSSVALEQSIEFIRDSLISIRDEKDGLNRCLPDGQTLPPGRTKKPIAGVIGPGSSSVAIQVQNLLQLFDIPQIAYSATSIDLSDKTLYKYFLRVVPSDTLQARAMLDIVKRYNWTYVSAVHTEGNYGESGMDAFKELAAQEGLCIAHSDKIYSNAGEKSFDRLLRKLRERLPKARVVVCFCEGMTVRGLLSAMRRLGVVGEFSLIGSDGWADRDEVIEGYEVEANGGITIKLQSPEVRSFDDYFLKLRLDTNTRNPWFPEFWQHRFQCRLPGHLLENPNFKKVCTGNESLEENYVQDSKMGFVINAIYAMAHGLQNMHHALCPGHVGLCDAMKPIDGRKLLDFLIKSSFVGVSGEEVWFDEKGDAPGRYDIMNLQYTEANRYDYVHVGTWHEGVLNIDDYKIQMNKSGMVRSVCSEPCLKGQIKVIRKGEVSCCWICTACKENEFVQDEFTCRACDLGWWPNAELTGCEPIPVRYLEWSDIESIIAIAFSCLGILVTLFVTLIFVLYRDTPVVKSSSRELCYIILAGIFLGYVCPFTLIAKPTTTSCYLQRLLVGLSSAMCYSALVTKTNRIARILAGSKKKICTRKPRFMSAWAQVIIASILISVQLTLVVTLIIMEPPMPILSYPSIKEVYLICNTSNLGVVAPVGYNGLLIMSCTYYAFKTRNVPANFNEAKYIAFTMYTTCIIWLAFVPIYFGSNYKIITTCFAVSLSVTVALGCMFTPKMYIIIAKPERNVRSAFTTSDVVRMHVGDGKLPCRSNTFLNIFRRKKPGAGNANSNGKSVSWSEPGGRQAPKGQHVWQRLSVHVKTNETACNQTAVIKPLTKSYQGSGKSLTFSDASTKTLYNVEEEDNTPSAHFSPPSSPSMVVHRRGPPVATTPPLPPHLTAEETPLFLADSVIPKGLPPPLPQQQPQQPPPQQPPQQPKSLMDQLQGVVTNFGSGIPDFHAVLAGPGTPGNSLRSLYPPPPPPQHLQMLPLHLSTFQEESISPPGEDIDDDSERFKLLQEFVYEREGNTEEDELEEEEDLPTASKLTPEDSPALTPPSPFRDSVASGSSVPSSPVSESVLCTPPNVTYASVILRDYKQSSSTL

With `O=C(Nc1ccccc1)[C@]12C[C@H]1/C(=N\O)c1ccccc1O2`, the Activity in experiment [1] was 30%.
With `Cc1ccc(-n2ncc3c(N4CCCC(C(F)(F)F)C4)ncnc32)c(C)c1` (centres undefined), in experiment [2], the fold change (FC) amounted to 9.9.
In the case of `CC1CCCN(c2ncnc3c2cnn3-c2ccccc2Cl)C1` (centres undefined), the fold change (FC) in experiment [2] was 2.7.
With `Cc1ccc(-n2ncc3c(N4CCCC(C)C4)ncnc32)c(C)c1` (centres undefined), the IC50 in experiment [3] amounted to 2.6 µM. For the same molecule, in experiment [2], the fold change (FC) was determined as 11.8. In addition, in experiment [4], the outcome was inactive. Also, the EC50 in experiment [5] worked out at 4.6 µM.
For the molecule `Cc1ccc(-n2ncc3c(N4CCC(n5c(=O)[nH]c6ccccc65)CC4)ncnc32)c(C)c1`, the fold change (FC) in experiment [2] came out at 2.4.
Same read-out and setting: the figure for `Cc1ccc(-n2ncc3c(N4CC(C)OC(C)C4)ncnc32)c(C)c1` (centres undefined) is 3.5.

Usually IC50 stands for the point on the concentration scale where inhibition reaches its midpoint. The EC50 is the concentration that produces a half-maximal response.
